Activity calls are given as the source filed them. The calls are words filed in the database; no cut-off is given here.
Key:
Format in all cases: functional, organism-based
[1] = tested on: Cercopithecidae; experiment: Psychotropic effects in Baboons at a dose 2.0 mg/kg; - = no change; design: dose 2 mg/kg
How it was run: (§1)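 Male or female baboons were given a single injection, with two animals per dose level. The same animals received the solvent alone 1 week later. Behaviour was scored by observation, including yawning, body scratching, motor activity, ptosis, posture and responsiveness.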

[2] = tested on: Cercopithecidae; experiment: Induction of yawning and scratching was determined in Baboons at a dose 10.0 mg/kg; present; design: dose 10 mg/kg; how it was run: as §1
[3] = tested on: Cercopithecidae; experiment: Induction of yawning and scratching was determined in Baboons at a dose 5.0 mg/kg; present; design: dose 5 mg/kg; how it was run: as §1
[4] = tested on: Cercopithecidae; experiment: Induction of yawning and scratching was determined in Baboons at a dose 2.0 mg/kg; present; design: dose 2 mg/kg; how it was run: as §1
[5] = tested on: Cercopithecidae; experiment: Psychotropic effects in Baboons at a dose 5.0 mg/kg; - = no change; design: dose 5 mg/kg; how it was run: as §1
[6] = tested on: Cercopithecidae; experiment: Psychotropic effects in baboons at a dose 10.0 mg/kg; +/- = tranquility; design: dose 10 mg/kg; how it was run: as §1
[7] = tested on: Cercopithecidae; experiment: Psychotropic effects in Baboons at a dose 10.0 mg/kg; - = no change; design: dose 10 mg/kg; how it was run: as §1
[8] = tested on: Cercopithecidae; experiment: Psychotropic effects in Baboons at a dose 0.1 mg/kg; ++ = stupor, ataxia, suppression of motor activity, full ptosis, typical crouched posture (thinker position) kept for up to 3 h; design: dose 0.1 mg/kg; how it was run: as §1
[9] = tested on: Cercopithecidae; experiment: Induction of yawning and scratching was determined in Baboons at a dose 0.1 mg/kg; absent; design: dose 0.1 mg/kg; how it was run: as §1
[10] = tested on: Cercopithecidae; experiment: Induction of yawning and scratching was determined in Baboons at a dose 0.5 mg/kg; absent; design: dose 0.5 mg/kg; how it was run: as §1
[11] = tested on: Cercopithecidae; experiment: Psychotropic effects in Baboons at a dose 0.05 mg/kg; + = drowsiness, decreased motor activity, occasional partial ptosis, occasional head drop; design: dose 0.05 mg/kg; how it was run: as §1
[12] = tested on: Cercopithecidae; experiment: Psychotropic effects in baboons at a dose 0.5 mg/kg; +++ = severe stupor and ataxia, full ptosis, immobility, crouched posture lasting for more than 3 h, and absence of reaction to external stimuli; design: dose 0.5 mg/kg; how it was run: as §1
[13] = tested on: Cercopithecidae; experiment: Induction of yawning and scratching was determined in Baboons at a dose 0.05 mg/kg; absent; design: dose 0.05 mg/kg; how it was run: as §1
[14] = tested on: Cercopithecidae; experiment: Induction of yawning and scratching was determined in Baboons at a dose 10.0 mg/kg; absent; design: dose 10 mg/kg; how it was run: as §1
[15] = tested on: Cercopithecidae; experiment: Induction of yawning and scratching was determined in Baboons at a dose 5.0 mg/kg; absent; design: dose 5 mg/kg; how it was run: as §1
[16] = tested on: Cercopithecidae; experiment: Induction of yawning and scratching was determined in Baboons at a dose 2.0 mg/kg; absent; design: dose 2 mg/kg; how it was run: as §1
[17] = tested on: Cercopithecidae; experiment: Psychotropic effects in Baboons at a dose 5.0 mg/kg; +/- = tranquility; design: dose 5 mg/kg; how it was run: as §1
[18] = tested on: Cercopithecidae; experiment: Psychotropic effects in baboons at a dose 10.0 mg/kg;+/- = tranquility; design: dose 10 mg/kg; how it was run: as §1
[19] = tested on: Cercopithecidae; experiment: Induction of yawning and scratching was determined in Baboons at a dose 4.0 mg/kg; absent; design: dose 4 mg/kg; how it was run: as §1
[20] = tested on: Cercopithecidae; experiment: Psychotropic effects in Baboons at a dose 4.0 mg/kg; - = no change; design: dose 4 mg/kg; how it was run: as §1
[21] = tested on: Cercopithecidae; experiment: Psychotropic effects in Baboons at a dose 2.0 mg/kg; + = drowsiness, decreased motor activity, occasional partial ptosis, occasional head drop; design: dose 2 mg/kg; how it was run: as §1
[22] = tested on: Cercopithecidae; experiment: Induction of yawning and scratching was determined in Baboons at a dose 1.0 mg/kg; absent; design: dose 1 mg/kg; how it was run: as §1
[23] = tested on: Cercopithecidae; experiment: Psychotropic effects in Baboons at a dose 1.0 mg/kg; - = no change; design: dose 1 mg/kg; how it was run: as §1
[24] = tested on: Cercopithecidae; experiment: Psychotropic effects in Baboons at a dose 0.5 mg/kg; ++ = stupor, ataxia, suppression of motor activity, full ptosis, typical crouched posture (thinker position) kept for up to 3 h; design: dose 0.5 mg/kg; how it was run: as §1
[25] = tested on: Cercopithecidae; experiment: Psychotropic effects in Baboons at a dose 1.0 mg/kg; +++ = severe stupor and ataxia, full ptosis, immobility, crouched posture lasting for more than 3 h, and absence of reaction to external stimuli; design: dose 1 mg/kg; how it was run: as §1
[26] = tested on: Cercopithecidae; experiment: Psychotropic effects in Baboons at a dose 0.1 mg/kg; +/- = tranquility; design: dose 0.1 mg/kg; how it was run: as §1

CCCCCc1cc(O)c2c(c1)OC(C)(C)[C@@H]1CC[C@H](CNC)CC21 (stereo partly drawn)
Activity [1]: inactive
Activity [2]: present
Activity [3]: present
Activity [4]: present
Activity [5]: inactive
Activity [6]: +/-

CCCCCc1cc(O)c2c(c1)OC(C)(C)[C@@H]1CC[C@H](CN(C)C)CC21 (stereo partly drawn)
Activity [1]: inactive
Activity [2]: present
Activity [3]: present
Activity [4]: present
Activity [7]: inactive
Activity [5]: inactive

CCCCCc1cc(O)c2c(c1)OC(C)(C)[C@@H]1CC=C(C)C[C@@H]21
Activity [8]: Active
Activity [9]: inactive
Activity [10]: inactive
Activity [11]: Weak activity
Activity [12]: Active
Activity [13]: inactive

CCCCCc1cc(O)c2c(c1)OC(C)(C)[C@@H]1CCC(CNC)CC21 (stereo partly drawn)
Activity [1]: inactive
Activity [14]: inactive
Activity [15]: inactive
Activity [16]: inactive
Activity [17]: +/-
Activity [18]: +/-

CCCCCc1cc(O)c2c(c1)OC(C)(C)[C@@H]1CCC(CN(C)C)CC21 (stereo partly drawn)
Activity [1]: inactive
Activity [19]: inactive
Activity [16]: inactive
Activity [20]: inactive

CCCCCc1cc(O)c2c(c1)OC(C)(C)[C@@H]1CC[C@H](C)CC21 (stereo partly drawn)
Activity [21]: drowsiness, decreased motor activity, occasional partial ptosis, occasional head drop
Activity [22]: inactive
Activity [16]: inactive
Activity [23]: inactive

CCCCCc1cc(O)c2c(c1)OC(C)(C)[C@@H]1CC[C@@H](C)CC21 (stereo partly drawn)
Activity [9]: inactive
Activity [10]: inactive
Activity [22]: inactive
Activity [24]: severe stupor and ataxia, full ptosis, immobility, crouched posture lasting for more than 3 h, and absence of reaction to external stimuli
Activity [25]: severe stupor and ataxia, full ptosis, immobility, crouched posture lasting for more than 3 h, and absence of reaction to external stimuli
Activity [26]: +/-
